One data set deals with Plasmodium falciparum. Nature of the data set: Antimalarial activity against chloroquine-sensitive Plasmodium falciparum 3D7 erythrocytic stage after 48 hrs by Giemsa staining-based microscopic analysis. In kind it is functional, organism-based. As to conditions: 3D7, 48 h. In a few lines: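 Parasites kept in human O+ erythrocytes in RPMI 1640 with HEPES, NaHCO3, L-glutamine, gentamicin and Albumax II, under 3% O2/4% CO2/93% N2 at 37 °C. DMSO stocks (1 mg/ml) diluted into gentamicin-free RPMI. Graded concentrations for 48 h at 37 °C, medium changed at 24 h, in triplicate. Parasites counted per about 4000 erythrocytes on Giemsa thin smears. IC50 taken from semi-log plots.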

A short description of data set [1]: Cytotoxicity against human HuH7 cells assessed as reduction in cell viability after 72 hrs by MTT assay. In kind it is cell-based, Huh-7. In a few lines: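 Huh-7 monolayers grown in DMEM at 37 °C in 5% CO2. Cells seeded at about 20,000 per well and left 24 h, then given fresh medium containing 1, 10, 20, 30, 50 or 100 μg/mL compound for 72 h. Viability read by MTT, absorbance at 570 nm.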
A general note: Tetrazolium dyes change colour on reduction, which living cells bring about.

For data set [2], the target named is DNA gyrase (Escherichia coli) (UniProt P0AES6+P0AES4). Nature of the data set: Inhibition of Escherichia coli DNA gyrase assessed as inhibition of enzyme-mediated supercoiling of relaxed pHOT1 DNA substrate at IC50 after 1 hr by ethidium bromide staining based agarose gel electrophoresis. In kind it is protein-complex assay.

In brackets after ≈: the same amount, converted by molar mass. Activity calls are given as the source filed them. The calls are words filed in the database; no cut-off is given here.

Usually IC50 stands for the concentration that inhibits the measured activity by half. Usually CC50 stands for the concentration giving 50% cytotoxicity. In the data set with Plasmodium falciparum, `Cc1cc(=O)oc2cc(OCc3cn(-c4ccccc4F)nn3)ccc12` displayed a 50% inhibitory concentration (IC50) of 2.48 µg/mL (≈ 7.06 µM). The CC50 at 72 h in data set [1] is greater than 100 µg/mL.
For `Cc1cc(=O)oc2cc(OCc3cn(-c4ccccc4[N+](=O)[O-])nn3)ccc12`, in that order: 6.86 µg/mL (≈ 18.1 µM) and greater than 100 µg/mL.
Compound `Cc1cc(=O)oc2cc(OCc3cn(-c4ccc(Oc5ccccc5)cc4)nn3)ccc12` registered an IC50 in the data set on Plasmodium falciparum of 4.56 µg/mL (≈ 10.7 µM). For the same compound, the CC50 at 72 h in data set [1] was greater than 100 µg/mL.
Consider `Cc1cc(=O)oc2cc(OCc3cn(-c4cccc(F)c4)nn3)ccc12`, for which, in the data set on Plasmodium falciparum, the IC50 was found to be 9.46 µg/mL (≈ 26.9 µM). Besides, in data set [1], the CC50 at 72 h is greater than 100 µg/mL.
In the case of `COc1ccc(-n2cc(COc3ccc4c(C)cc(=O)oc4c3)nn2)c(OC)c1`, the inhibition entry in data set [2] was “Active”. The IC50 in the data set with Plasmodium falciparum worked out at 0.763 µg/mL (≈ 1.94 µM). The CC50 at 72 h in data set [1] is greater than 100 µg/mL.
Consider `Cc1cc(=O)oc2cc(OCc3cn(-c4ccc(F)cc4)nn3)ccc12`, for which the 50% inhibitory concentration (IC50) in the data set with Plasmodium falciparum worked out at 6.43 µg/mL (≈ 18.3 µM). For the same compound, in data set [1], the CC50 at 72 h is greater than 100 µg/mL.
For `COc1cc(-n2cc(COc3ccc4c(C)cc(=O)oc4c3)nn2)cc(OC)c1OC`, in that order: 11.1 µg/mL (≈ 26.1 µM) and greater than 100 µg/mL.
For `Cc1cc(=O)oc2cc(OCc3cn(-c4ccc(F)c(Cl)c4)nn3)ccc12`, in that order: 7.43 µg/mL (≈ 19.3 µM) and greater than 100 µg/mL.
`Cc1ccc(-n2cc(COc3ccc4c(C)cc(=O)oc4c3)nn2)c(Cl)c1`: in data set [2], the inhibition entry was “Active”. This compound displayed an IC50 in the data set with Plasmodium falciparum of 1.5 µg/mL (≈ 3.92 µM). The CC50 at 72 h in data set [1] is greater than 100 µg/mL.
In turn, `Cc1cc(=O)oc2cc(OCc3cn(-c4ccccc4Cl)nn3)ccc12` had an IC50 in the data set on Plasmodium falciparum of 8.94 µg/mL (≈ 24.3 µM). Further, in data set [1], the CC50 at 72 h was greater than 100 µg/mL.
Compound `Cc1cc(=O)oc2cc(OCc3c[nH]nn3)ccc12` yielded an IC50 in the data set with Plasmodium falciparum of 1.82 µg/mL (≈ 7.06 µM). Also, in data set [1], the CC50 at 72 h is greater than 100 µg/mL.
For `Cc1cc(=O)oc2cc(OCc3cn(Cc4ccc([N+](=O)[O-])cc4)nn3)ccc12`, in that order: 2.23 µg/mL (≈ 5.68 µM) and greater than 100 µg/mL.
In the case of `Cc1cc(=O)oc2cc(OCc3cn(-c4ccc(Cl)cc4)nn3)ccc12`, the IC50 with Plasmodium falciparum was 8.43 µg/mL (≈ 22.9 µM). Besides, in data set [1], the CC50 at 72 h is greater than 100 µg/mL.
As to `Cc1cc(F)ccc1-n1cc(COc2ccc3c(C)cc(=O)oc3c2)nn1`, the midpoint of inhibition in the data set on Plasmodium falciparum, the IC50, lay at 12.8 µg/mL (≈ 35 µM). In addition, the CC50 at 72 h in data set [1] was greater than 100 µg/mL.
In the data set on Plasmodium falciparum, `Cc1cc(=O)oc2cc(OCc3cn(-c4ccnc5cc(Cl)ccc45)nn3)ccc12` returned an IC50 of 10.6 µg/mL (≈ 25.3 µM). The CC50 at 72 h in data set [1] is greater than 100 µg/mL.
The corresponding values for `CC(=O)Nc1ccc(-n2cc(COc3ccc4c(C)cc(=O)oc4c3)nn2)cc1` are 4.16 µg/mL (≈ 10.7 µM) and greater than 100 µg/mL.
For `Cc1cc(=O)oc2cc(OCc3cn(-c4ccc(F)cc4F)nn3)ccc12`, in that order: 15.4 µg/mL (≈ 41.7 µM) and greater than 100 µg/mL.
For `Cc1cc(=O)oc2cc(OCc3cn(Cc4ccccc4)nn3)ccc12`, in that order: 6.4 µg/mL (≈ 18.4 µM) and greater than 100 µg/mL.
Take `Cc1cc(C)cc(-n2cc(COc3ccc4c(C)cc(=O)oc4c3)nn2)c1`: the inhibition result in data set [2] is “Active”. In addition, the midpoint of inhibition in the data set on Plasmodium falciparum, the IC50, lay at 0.893 µg/mL (≈ 2.47 µM). The CC50 at 72 h in data set [1] is greater than 100 µg/mL.
Regarding `COC(=O)Cn1cc(COc2ccc3c(C)cc(=O)oc3c2)nn1`, the IC50 with Plasmodium falciparum amounted to 3.3 µg/mL (≈ 10 µM). Moreover, the half-maximal cytotoxic concentration (CC50) at 72 h in data set [1] is greater than 100 µg/mL.
For `Cc1cc(=O)oc2cc(OCc3cn(-c4ccc(OC(F)(F)F)cc4)nn3)ccc12`, in that order: 5 µg/mL (≈ 12 µM) and greater than 100 µg/mL.
`Cc1cc(=O)oc2cc(OCc3cn(CCO)nn3)ccc12`: the IC50 with Plasmodium falciparum was 3.36 µg/mL (≈ 11.2 µM). Also, in data set [1], the CC50 at 72 h was greater than 100 µg/mL.
